An excerpt weighted towards active compounds, which were near 0.55% of everything screened.
TRPML3 agonist – activates the human TRPML3 channel. Q8TDD5. HEK293 TRPML3-YFP, Fluo-8 calcium fluorescence; 100% = the carbachol control signal. 0.29% of 220,000 active. activation, % at 3 µM;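 active means activation above its plate's cutoff, the mean activation of the plate's test wells plus 3 SD, cut at about 12% in these data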;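 further: 0% = DMSO only wells and 100% = carbachol wells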
Target sequence (Q8TDD5 whole entry, looked up): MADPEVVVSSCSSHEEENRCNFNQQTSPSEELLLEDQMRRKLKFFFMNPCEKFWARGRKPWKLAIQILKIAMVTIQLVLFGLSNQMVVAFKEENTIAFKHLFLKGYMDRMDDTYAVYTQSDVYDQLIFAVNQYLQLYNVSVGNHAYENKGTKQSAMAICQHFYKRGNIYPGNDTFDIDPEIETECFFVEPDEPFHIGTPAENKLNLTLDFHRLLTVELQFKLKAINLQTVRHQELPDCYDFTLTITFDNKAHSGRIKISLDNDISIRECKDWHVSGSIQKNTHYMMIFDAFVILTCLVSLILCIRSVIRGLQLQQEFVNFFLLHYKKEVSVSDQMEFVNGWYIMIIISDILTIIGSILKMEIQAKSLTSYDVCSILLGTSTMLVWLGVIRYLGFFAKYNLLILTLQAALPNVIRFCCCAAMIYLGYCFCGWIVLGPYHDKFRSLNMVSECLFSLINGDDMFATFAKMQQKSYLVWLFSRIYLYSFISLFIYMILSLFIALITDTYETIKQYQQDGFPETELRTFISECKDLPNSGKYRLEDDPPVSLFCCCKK
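system = HEK293 cells stably carrying human TRPML3-YFP | doses = one concentration, 3 µM nominal, 0.3% DMSO | timing = dye loading 1 h 37 °C then 30 min ambient, 125 s read | detection = Fluo-8 calcium dye fluorescence, ex 470-495, em 515-575 nm | benchmarks = high control carbachol 87 µM, low control DMSO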
V1R ag counter – counter-screen for oxytocin receptor agonists: human V1a receptor agonists; P37288; CHO-V1R cells, Fluo-8 calcium fluorescence, agonist mode; 0% DMSO, 100% 3 nM vasopressin; activation, % at 3 µM; 0.25% of 320,000 active;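 active means activation above the mean activation of all tested compounds plus 3 SD, per screening run, cut at about 20% in these data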;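 further: signal is peak over basal fluorescence ratio across a 100 second FLIPR read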
zfTRPN1 agonist – activates the zebrafish TRPN1 channel; activation, % at 3 µM; HEK293 zebrafish TRPN1-YFP, Fluo-8 calcium fluorescence; 100% = response to 87 µM carbachol; AID 1424; 0.18% of 220,000 active;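 active means activation above its plate's cutoff, the mean activation of test wells on that plate plus 3 SD, cut at about 19% in these data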;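 further: 0% = DMSO alone and 100% = 87 µM carbachol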
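Material: zebrafish TRPN1-YFP in HEK293 cells. Doses: one dose of 3 µM, 0.3% DMSO. Incubation: dye 1 h 37 °C plus 30 min RT. Measured by: intracellular calcium fluorescence with Fluo-8.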
OXTR agonist – activates the human oxytocin receptor; CHO-OTR cells, Fluo-8 calcium fluorescence; normalized: DMSO 0%, oxytocin 100%; AID 2435; activation, % at 3 µM; 0.32% of 320,000 active; P30559;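 active means activation above the mean of all tested compounds plus 3 SD, cutoff set per screening run, cut at about 20% in these data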;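 further: peak over basal fluorescence ratio from a 100 s FLIPR kinetic read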
OXTR potentiate – potentiates the human oxytocin receptor response | CHO-OTR cells, Fluo-8 calcium fluorescence, potentiator mode; 0% = oxytocin EC15, 100% = EC100 | activation, % at 3 µM | 0.061% of 320,000 active;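 active means activation above that plate's cutoff, the mean activation of tested compounds plus 3 SD, cut at about 6.6% in these data, passing the limit was not always enough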;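 further: 100% uses oxytocin at 75 nM as the full agonist control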
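Assay system: CHO-OTR cells, human receptor / Also added: oxytocin at about EC15, sub-maximal agonist stimulus / Dosing: single dose, 3.0 µM nominal final compound concentration / Incubation: 6 min pre-incubation, 100 s read / Technique: Fluo-8 calcium dye fluorescence / Read-out: % activation vs EC15 and EC100 oxytocin / Benchmarks: EC15 oxytocin low, 75 nM oxytocin high / Replicates: singlicate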
OXTR ag confirm – confirmation of human oxytocin receptor agonists; shares compounds with OXTR agonist; CHO-OTR cells, Fluo-8 calcium fluorescence, agonist; activation, % at 3 µM; 20% of 390 active; AID 434963;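 active means mean activation above about 20% derived from the earlier single-dose screen, limit read from the data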;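 further: peak over minimum fluorescence ratio per well during a 100 second FLIPR read; 0% = DMSO alone and 100% = oxytocin high control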
V1aR counter 3x – V1R agonism in triplicate, counter-screen for OXTR agonists; shares compounds with OXTR agonist; CHO-V1R cells, Fluo-8 calcium fluorescence, agonist; activation, % at 3 µM; 10% of 390 active; AID 434991;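 active means mean activation over triplicate exceeds the hit threshold set in the earlier primary screen, cut at about 20% in these data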;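 further: peak over basal fluorescence ratio within a 100 second read; 0% = DMSO alone and 100% = 3 nM vasopressin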
Starred values were filed as active, the others as inactive.

Screening Cc1ccc(C(=O)NC(=S)NNC(=O)c2ccccc2O)cc1 returned V1R ag counter 11.4, OXTR agonist 21.6*, OXTR potentiate -23.2, OXTR ag confirm 35.0* and V1aR counter 3x 29.8*.
`CC(=O)N/C(=C\c1ccc(F)cc1)C(=O)OCc1ccccc1` gave V1R ag counter -0.4, OXTR agonist -1.9 and OXTR potentiate -2.2.
`O[C@@H](c1cc(C(F)(F)F)nc2c(C(F)(F)F)cccc12)[C@H]1CCCCN1` gave V1R ag counter 9.1, OXTR agonist 17.3 and OXTR potentiate -17.9.
Screening COc1ccc(CCNC(=O)CCCN2C(=O)C(c3ccccc3)Oc3cccnc32)cc1OC (configuration not stated) returned V1R ag counter 3.6, OXTR agonist 25.4*, OXTR potentiate -6.6, OXTR ag confirm -0.3 and V1aR counter 3x -0.1.
Cc1onc(-c2ccccc2)c1C(=O)Nc1ccc(S(=O)(=O)N2CCOCC2)cc1 was read as V1R ag counter 1.1, OXTR agonist 2.8 and OXTR potentiate -7.4.
`COc1cc(/C=N/OCC(=O)Nc2cc(C)on2)ccc1OCc1ccccc1` gave TRPML3 agonist 0.8, V1R ag counter 15.4, zfTRPN1 agonist 7.6, OXTR agonist 23.5*, OXTR potentiate -20.9, OXTR ag confirm 16.4 and V1aR counter 3x 8.1.
Cc1ccc(C)c(NC(=O)Cn2cc(C(=O)C3CC3)c3ccccc32)c1 was read as V1R ag counter 3.5, OXTR agonist 2.7 and OXTR potentiate -5.7.
`CC(C)OCCCNC(=O)C(NS(=O)(=O)c1ccc2c(c1)c(=O)n(C)c(=O)n2C)c1ccccc1` (configuration not stated) gave TRPML3 agonist -1.3, V1R ag counter -0.5, zfTRPN1 agonist -1.1, OXTR agonist -0.2 and OXTR potentiate -1.8.
Screening C#CCOCCOCCOCCNc1nc(N2CCN(C(=O)CCCCCCCCCCNC(=O)[C@H](CCCCN)n3cc(C)nn3)CC2)nc(N2CCN(C(=O)CCCCCCCCCCNC(=O)[C@H](CCCCN)n3cc(CCCC(=O)O)nn3)CC2)n1 returned V1R ag counter 6.2, OXTR agonist 1.6 and OXTR potentiate -7.8.
For Cc1ccc(Oc2ccc(OCC(=O)OC3CCS(=O)(=O)C3)cc2)cc1 (configuration not stated) the results were TRPML3 agonist 1.6, V1R ag counter 16.4, zfTRPN1 agonist 2.8, OXTR agonist 24.9*, OXTR potentiate -16.1, OXTR ag confirm 1.8 and V1aR counter 3x 6.5.
`Cc1cc(OCCOCCNCc2ccccc2)ccc1C(C)C` gave V1R ag counter 10.9, OXTR agonist 21.6*, OXTR potentiate -15.1, OXTR ag confirm 3.4 and V1aR counter 3x 0.6.
`O=C1NC(=O)C(CC(=O)N(Cc2ccco2)C2(C(=O)NC3CCCC3)CCCCC2)N1` (configuration not stated) gave TRPML3 agonist 1.3, V1R ag counter 0.1, zfTRPN1 agonist 2.5, OXTR agonist -1.3 and OXTR potentiate -13.0.
Cc1cccc(C(=O)NC(=S)NNC(=O)Cc2ccccc2)c1 was read as TRPML3 agonist 0.0, V1R ag counter 7.7, zfTRPN1 agonist -1.1, OXTR agonist 25.2*, OXTR potentiate -11.3, OXTR ag confirm 45.0* and V1aR counter 3x 58.4*.
Screening COc1ccccc1CCNCc1ccc(OC)c(OCc2ccccc2)c1 returned TRPML3 agonist 1.4, V1R ag counter 13.1, zfTRPN1 agonist 2.8, OXTR agonist 21.7*, OXTR potentiate -10.8, OXTR ag confirm 11.6 and V1aR counter 3x 8.8.
`O=C(CSc1nnc(-c2ccccc2NC(=O)c2ccccc2)o1)OC1CCCCC1` gave TRPML3 agonist 0.3, V1R ag counter 1.6, zfTRPN1 agonist 0.3, OXTR agonist 0.0 and OXTR potentiate -1.2.
Cc1ccc(OCc2nnc(SCC(=O)Nc3sc(C)c(C)c3C#N)n2C)cc1 was read as TRPML3 agonist 0.7, V1R ag counter -0.5, zfTRPN1 agonist 0.2, OXTR agonist 20.9*, OXTR potentiate -19.3, OXTR ag confirm -1.0 and V1aR counter 3x -0.7.
For C=C1CC[C@@]23CC[C@]4(C)[C@@](OC2=O)([C@@H]3C1)[C@H]1O[C@H]1C1[C@@]2(C)CC[C@H](O)C(C)(C)C2CC[C@]14C (some centres not stated) the results were V1R ag counter -1.0, OXTR agonist -0.5 and OXTR potentiate -0.2.

Compound activity from PubChem BioAssay.
